Kir21 inh: Kir2.1 (mouse) channel inhibition; 310,000 compounds, 0.85% hits; B-score at 10 µM; P35561; HEK293-Kir2.1, FluxOR thallium flux fluorescence; active compounds read low;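 active = fluorescence ratio B-score at or below minus 3 SD of library scores, with starting-brightness B-score within 2 SD, cut at about -4.2 in these data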;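 note: channel flux triggered by added potassium and thallium sulfate stimulus; B-score of peak minus minimum fluorescence over baseline after thallium stimulus; more negative B-score means stronger Kir2.1 block with less thallium influx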
Target sequence (P35561 whole entry, looked up): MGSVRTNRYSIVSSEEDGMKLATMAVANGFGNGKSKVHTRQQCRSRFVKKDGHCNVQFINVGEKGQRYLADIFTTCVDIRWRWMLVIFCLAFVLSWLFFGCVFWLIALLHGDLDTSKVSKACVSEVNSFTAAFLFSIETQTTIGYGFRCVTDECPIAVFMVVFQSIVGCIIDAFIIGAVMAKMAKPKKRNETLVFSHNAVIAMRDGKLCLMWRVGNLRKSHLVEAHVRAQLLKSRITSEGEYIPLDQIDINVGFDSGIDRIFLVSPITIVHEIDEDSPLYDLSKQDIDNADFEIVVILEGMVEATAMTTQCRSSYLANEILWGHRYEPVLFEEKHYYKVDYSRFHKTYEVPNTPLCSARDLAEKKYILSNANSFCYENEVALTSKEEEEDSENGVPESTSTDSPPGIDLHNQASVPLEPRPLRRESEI
KCNK9 inh: human KCNK9 channel inhibition; Q9NPC2; HEK293 KCNK9, FluxOR thallium flux fluorescence; active compounds read low; B-score at 10 µM; 310,000 compounds, 1.2% hits;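 active = ratio B-score over 3 SD below the library mean, with starting fluorescence within 5 SD of its mean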;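 note: negative B-score means less thallium flux so channel inhibition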
hERG protect: shields human hERG channel from block by proarrhythmic agents. activation (rescue from dofetilide block), less the hit threshold, % at 10 µM. Q12809. 310,000 compounds, 0.51% hits. CHO-hERG, FluxOR thallium flux, dofetilide IC70 present. AID 1511;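 active = activation above the mean of controls blocked by dofetilide plus 5 SD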;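 note: thallium influx through hERG after potassium depolarization seen as dye fluorescence rise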
KCNQ1 block: human KCNQ1 channel inhibition; P51787; CHO-K1 KCNQ1, FluxOR thallium flux fluorescence; active compounds read high; B-score at 10 µM; 310,000 compounds, 1.3% hits;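 active = compounds whose thallium flux B-score, printed positive for inhibition, exceeds three library SD while starting fluorescence stays within three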;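 note: channel opened by potassium depolarization with thallium stimulus after 20 min compound exposure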
KCNQ1 act: potentiates or activates the human KCNQ1 potassium channel | P51787 | 310,000 compounds, 0.35% hits | AID 2648 | B-score at 10 µM | CHO-K1 KCNQ1, thallium flux FluxOR fluorescence; active compounds read high;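 active = fluorescence ratio B-score, a plate-corrected score, at least three library SD, with initial intensity B-score within 5 SD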
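Assay system: stable KCNQ1 CHO-K1 line; medium: assay buffer, equal DMSO in all wells; timing: 90 min dye loading and 20 min compound exposure, both at room temperature; technique: kinetic FluxOR thallium fluorescence, 10-s 1-Hz baseline, 110-s post-stimulus read; read-out basis: B score of baseline-normalized fluorescence ratio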
KCNK3 inh: human KCNK3 channel inhibition, primary screen; O14649; CHO-KCNK3 thallium flux, FluxOR fluorescence; active compounds read low; B-score at 10 µM; 340,000 compounds, 0.84% hits;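 active = B-score under library mean minus 4 SD, starting fluorescence ratio at most library mean plus 5 SD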;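 note: more negative B-score means stronger inhibition of thallium flux through KCNK3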
KCNK9 inh conf: confirmation of human KCNK9 potassium channel inhibitors. inhibition, % at 10 µM. 4,900 compounds, 43% hits. HEK293 KCNK9 cells, FluxOR thallium flux fluorescence. AID 492992. shares compounds with KCNK9 inh;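 active = thallium signal inhibited by more than 5 SD of the compound-free buffer control wells, on both duplicate plates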;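 note: 0% = assay buffer control wells without compound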
Kir2-1 spec: mouse Kir2.1 off-target activity of KCNK9 modulators; shares compounds with KCNK9 inh; Kir2.1 cells, FluxOR thallium flux fluorescence; inhibition, % at 10 µM; 4,900 compounds, 4% hits; AID 492993;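 active = thallium signal drop more than 5 SD beyond the mean of the no-compound control wells, seen in both duplicate plates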;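 note: signal is fluorescence rise after thallium addition divided by baseline fluorescence; plate controls were assay buffer only for no effect and full block by chlorpromazine control for full effect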
HEK293 Tl ctr: non-induced cell nonspecific activity of KCNK9 modulators | shares compounds with KCNK9 inh | non-induced KCNK9-HEK293, FluxOR thallium flux | inhibition, % at 10 µM | 4,900 compounds, 40% hits;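 active = thallium signal drop beyond 5 SD of the untreated control mean, on both duplicate plates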;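 note: plate controls were buffer only IC0 wells for no effect and SID17386958 at its maximal inhibitory level for full effect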
KCNK3 confirm: human KCNK3 channel inhibition, confirmation assay. ratio percent of control, % at 10 µM. CHO-KCNK3 thallium flux, FluxOR fluorescence; 0% buffer, 100% carvedilol maximal block. AID 651638. 2,400 compounds, 99% hits. shares compounds with KCNK3 inh;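 active = ratio percent of control, averaged over triplicates, above buffer control mean plus 5 SD, cut at about 64% in these data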;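 note: ratio is the fluorescence rise from min to max over baseline after thallium stimulus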
KCNK3 noninduced: KCNK3 inhibitor counter-screen hit in non-induced cells; shares compounds with KCNK3 inh; non-induced KCNK3 parental cells, FluxOR thallium flux; active compounds read low; thallium flux ratio (lower = more inhibition) at 10 µM; 2,400 compounds, 40% hits;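 active = thallium flux ratio, averaged over three wells, more than 5 SD below the buffer control mean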;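 note: host cells are CHO cells without KCNK3 induction; ratio is peak minus trough fluorescence over baseline then normalized to buffer controls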
* = called active by the depositor; i = inactive; · = not tested or not shown. This is a sample that favours compounds with a hit; in the whole collection about 3.7% have one here.

SMILES | Kir21 inh | KCNK9 inh | hERG protect | KCNQ1 block | KCNQ1 act | KCNK3 inh | KCNK9 inh conf | Kir2-1 spec | HEK293 Tl ctr | KCNK3 confirm | KCNK3 noninduced
Nc1ccc(/C=C/C(=O)c2cccs2)cc1 | -3.2 | i | -17 | i | i | -9.3* | · | · | · | 123* | 0.093*
O=C(NCCN1CCOCC1)C(=O)c1c[nH]c2ccccc12 | -0.14 | i | -1 | i | i | i | · | · | · | · | ·
CC(C)C[C@@H](CN)NC(=O)c1nc[nH]c1C(=O)N[C@@H](CC(C)C)C(=O)CNC[C@H](C)NC(=O)c1nc[nH]c1C(=O)N[C@@H](CC(C)C)C(=O)O | · | · | · | · | · | i | · | · | · | · | ·
CCc1ccc2c(c1)C1(NN=C(c3ccc(C)cc3)S1)C(=O)N2 (stereo not drawn) | 2.7 | i | -23 | 7* | i | -8.7* | · | · | · | 106* | 0.11*
CN(Cc1ccc(Cl)s1)C(=O)CSc1nnc(C2CC2)n1C1CC1 | · | · | · | · | · | i | · | · | · | · | ·
O=C(/C=C/c1ccccc1Cl)NCCCn1ccnc1 | -0.19 | i | -13 | i | i | i | · | · | · | · | ·
CCCn1c(SCC#N)nc2c(c1=O)C1(CCCC1)Cc1ccccc1-2 | 0.31 | -9.9* | -4 | i | i | -10* | 52%* | i | 29%* | 95* | i
Cc1ccc(NC(=O)CN(Cc2ccco2)Cc2ccccc2O)cc1C | -1.2 | -15* | -13 | 6* | i | -12* | 72%* | i | 42%* | 134* | 0.15*
O=C(NCCc1ccccc1)c1ccc2c(c1)OCCO2 | 0.87 | i | -4 | i | i | i | i | i | i | · | ·
CCOc1ccccc1N/C=C/C(=O)C(C)(C)C | 1.2 | i | -8 | i | i | i | i | i | i | · | ·
COc1ccccc1C(=O)Nc1ccc(C(=O)c2ccccc2)cc1 | 1.9 | -12* | -9 | i | i | -13* | 61%* | i | i | 127* | 0.13*
CCC(=O)N(CCC(c1ccco1)c1ccccc1OC)Cc1cccs1 (stereo not drawn) | -2.9 | -12* | -20 | i | i | -8.9* | 56%* | i | 34%* | 130* | 0.13*
O=Cc1ccc(C(=O)OCC(=O)NC(=O)Nc2ccccc2F)cc1 | · | · | · | · | · | i | · | · | · | · | ·
CCn1cnc2c1c(=O)n(Cc1cccc([N+](=O)[O-])c1)c(=O)n2Cc1ccccc1 | 1.3 | i | -7 | i | i | i | i | i | i | · | ·
O=C(/C(N=Nc1cccc(C(F)(F)F)c1)=C(/O)c1cccs1)C(F)(F)F | -1.7 | -8.8* | -15 | 10* | i | i | i | i | i | 67* | i
O=C(N/N=C/c1cccc(Oc2ccccc2)c1)c1cccc(Br)c1 | 0.02 | -11* | 5.6* | i | i | -11* | 54%* | i | 26%* | 99* | 0.16*
N#CC1c2ccccc2C=CN1C(=O)c1ccccc1 (stereo not drawn) | 0.3 | i | -8 | i | i | i | · | · | · | · | ·
CN(C)c1ccc(/C=N/n2c(-c3ccccc3Br)n[nH]c2=S)cc1 | 0.45 | i | -3 | i | i | i | i | i | i | · | ·
Cc1cc(OCC(=O)N2CCc3ccccc3C2)c2c(-c3ccccc3)cc(=O)oc2c1 | -0.09 | i | -3 | i | i | -11* | i | i | i | 99* | i
COc1ccc(C(=O)OC(C(=O)c2ccccc2)c2ccccc2)cc1 (stereo not drawn) | -0.63 | -19* | -4 | i | i | -9.6* | 77%* | i | 46%* | 115* | i
O=C(c1ccc(F)cc1)C1CCN(C(=O)c2c(F)cccc2F)CC1 | -2.9 | i | -5 | i | i | i | · | · | · | · | ·
Clc1ccc(/C=N/NC(=Nc2ccccc2)c2ccccn2)c(Cl)c1 | -0.61 | i | -8 | i | i | i | i | i | i | · | ·
CN(C)CCNC(=O)c1csc(Nc2cccc3ccccc23)n1 | 0.29 | i | -4 | i | i | i | · | · | · | · | ·
COC(=O)C1=C(C)NC(C)=C(C(=O)OC)C1c1ccc(-c2cc(Cl)ccc2Cl)o1 | 0 | -9.5* | -5 | i | i | -9.7* | 38%* | i | 40%* | 127* | i
O/N=C(\c1ccc(Cl)cc1Cl)c1ncc(C(F)(F)F)cc1Cl | -1.2 | -13* | -11 | i | i | -9.8* | 62%* | i | 44%* | 97* | 0.14*
SMILES | Kir21 inh | KCNK9 inh | hERG protect | KCNQ1 block | KCNQ1 act | KCNK3 inh | KCNK9 inh conf | Kir2-1 spec | HEK293 Tl ctr | KCNK3 confirm | KCNK3 noninduced
Cc1nc2ccccc2n1CC(=O)OCC(=O)NC1CC1 | -1.6 | i | -5 | i | i | i | · | · | · | · | ·
CC(=O)NC(CC(=O)OCC(=O)NCCc1ccccc1)c1ccccc1 (stereo not drawn) | -2.1 | i | -13 | i | i | i | · | · | · | · | ·
Clc1cccc(-c2nnc(SC/C=C/c3ccccc3)n2Cc2ccco2)c1 | -3.9 | -15* | -13 | i | i | -12* | 44%* | 74%* | 38%* | 110* | 0.15*
O=C(Nc1cccc(-c2cn3cccnc3n2)c1)c1ccc(Br)o1 | -0.08 | -8.7* | -13 | i | i | -9.6* | 40%* | i | i | 95* | i
CNc1cc(CSC)nc(SCc2ccc(Cl)cc2Cl)n1 | -0.66 | -12* | -4 | i | i | -9.2* | 56%* | i | 50%* | 142* | 0.15*
O=C(NN=C1CCCC1)c1[nH]c2ccc(Br)cc2c1-c1ccccc1 | 0.44 | -8.7* | -16 | 7* | i | i | i | i | i | 91* | i
COc1ccc(S[C@@H](CCN2CC[C@H](C)CCC2=O)c2ccccc2)cc1 | · | · | · | · | · | i | · | · | · | · | ·
CCC(C)Nc1nc(N)c([N+](=O)[O-])c(Nc2cc(OC)ccc2OC)n1 (stereo not drawn) | 0.91 | -9.7* | -14 | i | i | i | 40%* | i | i | 136* | 0.13*
O=C(Nc1cccc(NC(=O)c2cccs2)c1)c1ccc(Br)o1 | -0.41 | -16* | -12 | i | i | -10* | 62%* | i | i | 99* | i

Source: PubChem
